# Experimental data pooled from the literature.
# Lines come from different studies, so protocols differ.
# Cell line: MOLM-13
# Effect on: cell growth or viability
Structure (SMILES),assay,conditions,endpoint,value
CN(C)CCNC(=O)c1ccc(-c2nc3ccc4[nH]ncc4c3c3c2CCCC3)cc1,,72 h,GI50,100 nM
c1cc(N2CCCCC2)ccc1Nc1cc2ncc(OCC3CCNCC3)nc2cc1-c1ccc(N2CCCCC2)cc1,XTT,7 days,EC50,2800 nM
CN(C)CCNC(=O)c1ccc(-c2nc3ccc4[nH]ncc4c3c3c2CCCC3)c(F)c1,,72 h,GI50,262 nM
c1ccc(COc2ccc(Nc3ccc4ncc(OCC5CCNCC5)nc4c3)cc2)cc1,XTT,7 days,EC50,840 nM
Cc1cc2c(C(N)=O)cccc2n1-c1nc2c(c(NCc3ccccc3)n1)CCCN2,,72 h,IC50,800 nM
NCCCC(=O)Nc1ccccc1/N=c1\cc(-c2ccc3c(c2)OCO3)oc2ccccc12,CCK-8,1 µM,inhibition,0.08%
Cc1n[nH]c2ccc3nc(-c4ccc(C(=O)NCCN(C)C)cc4)c4c(c3c12)CCCCC4,,72 h,GI50,187 nM
COc1ccc2/c(=N/c3ccccc3NC(=O)N3CCOCC3)cc(-c3ccc4c(c3)OCCO4)oc2c1,CCK-8,1 µM,inhibition,3.11%
Fc1ccc(Oc2ccc(Nc3ccc4ncc(OCC5CCNCC5)nc4c3)cc2)cc1,XTT,7 days,EC50,1600 nM
C[C@H](N)C(=O)Nc1ccccc1/N=c1\cc(-c2ccc3c(c2)OCCO3)oc2c(N)cccc12,CCK-8,1 µM,inhibition,3.7%
CONC(=O)c1cccc2c1cc(C)n2-c1nc2c(c(NCc3ccccc3)n1)CCCN2,,72 h,IC50,1400 nM
NCC(=O)Nc1ccccc1/N=c1\cc(-c2ccc3c(c2)OCO3)oc2ccccc12,CCK-8,1 µM,inhibition,1.52%
CN(C)CCNC(=O)c1ccc(-c2nc3ccc4[nH]ncc4c3c3c2CCCCC3)cc1,,72 h,GI50,84 nM
Nc1cccc(-c2ccc3ncc(OCC4CCNCC4)nc3c2)c1,XTT,7 days,EC50,28300 nM
CCNc1nc2ccc(-c3c/c(=N\c4ccccc4NC(=O)CCN)c4ccccc4o3)cc2o1,CCK-8,1 µM,inhibition,12.2%
